Activity calls are given as the source filed them.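 The calls were made as follows, unless noted: active = viability at or below 10% of carrier control in both of two separate runs; inconclusive = viability at or below 10% in only one of the two runs; inactive = the rest.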
How the values were obtained:
[1] = reducers of endogenous Her2 protein level, primary screen, SKBR3 breast tumor cells, AlphaScreen, ATP viability (AID 461;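 active = Her2 level under about 52% in both replicate screens, with viability over 70% of control, limit read from the data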;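 as to Her2 level: lower value means less Her2 protein in the cells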;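 as to viability: percent of carrier control wells set as 100% viability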); conditions: 18-24 h, measured here: SKBR3 viability, ATP luminescence, at 10 µM
[2] = target: Receptor tyrosine-protein kinase erbB-2 (Homo sapiens) (UniProt P04626); assay: as above; conditions: 18-24 h, at 10 µM, stronger effect = lower value
[3] = SK-BR-3 cell growth inhibitors, pilot screen, 24 h, human (AID 572); conditions: SK-BR-3 viability, CellTiter-Glo luminescence, at 10 µM, stronger effect = lower value;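 also: compound exposure lasted between 18 and 24 h rather than exactly 24 h; 100% = carrier-treated control wells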
[4] = HUVEC growth inhibition – cell-based, human, primary screen (AID 575;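 active = viability at or below 30% in both replicate assays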;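 also: 100% = median of untreated cell wells with 0.1% DMSO on each plate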); conditions: HUVEC proliferation, CellTiter-Glo luminescence, 72 h; at 10 µM; stronger effect = lower value
Method in brief: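 Material: primary human umbilical vein endothelial cells / Schedule: 72 h exposure, 37 °C, 5% CO2, 30 min RT equilibration / Signal: ATP-based CellTiter-Glo luminescent read / Read-out basis: percent of median DMSO-control luminescence / Control set: 32 DMSO-only cell-control wells (high), 32 MePR drug-control wells (low) per plate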

[5] = growth inhibitors of H69AR lung tumor, primary screen, human, duplicate replicates (AID 580;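 active = viability at or under a set limit in both replicates, limit being median viability minus 3 SD, cut at about 48% in these data, passing the limit was not always enough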;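 also: 100% = mean luminescence of untreated wells and 0% = no signal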); conditions: H69AR lung tumor cells viability, ATP luminescence, 72 h; at 10 µM; stronger effect = lower value
[6] = reversal of MRP1-mediated doxorubicin resistance, pilot screen, H69AR cells, doxorubicin co-treatment (AID 601;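 active = viability loss from added drug above about 55%, and viability with drug at most 40%, in both replicates, limit read from the data, passing the limit was not always enough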); conditions: CellTiter-Glo, 72 h, at 10 µM; for differential viability (reversal): stronger effect = higher value
[7] = 384-well plate pilot, post-Golgi transport modulator project, inhibition of yeast transport mutant growth (AID 636; in the data active = inhibition above about 31%); conditions: absorbance 615 nm, about 18 h, stronger effect = higher value
[8] = growth suppression of yeast trafficking mutant, preliminary HTS, modulators of trafficking downstream of Golgi apparatus project, 1536-format plate, OD 615 nm (AID 637; in the data active = inhibition above about 30%); conditions: yeast transport mutant growth, absorbance 615 nm, 18 h; stronger effect = higher value
[9] = H69AR cells + 2 uM doxorubicin, measured here: viability with 2 uM doxorubicin, stronger effect = lower value
[10] = H69AR cells, compound alone cytotoxicity

Receptor tyrosine-protein kinase erbB-2 (Homo sapiens), sequence (P04626 whole entry, looked up): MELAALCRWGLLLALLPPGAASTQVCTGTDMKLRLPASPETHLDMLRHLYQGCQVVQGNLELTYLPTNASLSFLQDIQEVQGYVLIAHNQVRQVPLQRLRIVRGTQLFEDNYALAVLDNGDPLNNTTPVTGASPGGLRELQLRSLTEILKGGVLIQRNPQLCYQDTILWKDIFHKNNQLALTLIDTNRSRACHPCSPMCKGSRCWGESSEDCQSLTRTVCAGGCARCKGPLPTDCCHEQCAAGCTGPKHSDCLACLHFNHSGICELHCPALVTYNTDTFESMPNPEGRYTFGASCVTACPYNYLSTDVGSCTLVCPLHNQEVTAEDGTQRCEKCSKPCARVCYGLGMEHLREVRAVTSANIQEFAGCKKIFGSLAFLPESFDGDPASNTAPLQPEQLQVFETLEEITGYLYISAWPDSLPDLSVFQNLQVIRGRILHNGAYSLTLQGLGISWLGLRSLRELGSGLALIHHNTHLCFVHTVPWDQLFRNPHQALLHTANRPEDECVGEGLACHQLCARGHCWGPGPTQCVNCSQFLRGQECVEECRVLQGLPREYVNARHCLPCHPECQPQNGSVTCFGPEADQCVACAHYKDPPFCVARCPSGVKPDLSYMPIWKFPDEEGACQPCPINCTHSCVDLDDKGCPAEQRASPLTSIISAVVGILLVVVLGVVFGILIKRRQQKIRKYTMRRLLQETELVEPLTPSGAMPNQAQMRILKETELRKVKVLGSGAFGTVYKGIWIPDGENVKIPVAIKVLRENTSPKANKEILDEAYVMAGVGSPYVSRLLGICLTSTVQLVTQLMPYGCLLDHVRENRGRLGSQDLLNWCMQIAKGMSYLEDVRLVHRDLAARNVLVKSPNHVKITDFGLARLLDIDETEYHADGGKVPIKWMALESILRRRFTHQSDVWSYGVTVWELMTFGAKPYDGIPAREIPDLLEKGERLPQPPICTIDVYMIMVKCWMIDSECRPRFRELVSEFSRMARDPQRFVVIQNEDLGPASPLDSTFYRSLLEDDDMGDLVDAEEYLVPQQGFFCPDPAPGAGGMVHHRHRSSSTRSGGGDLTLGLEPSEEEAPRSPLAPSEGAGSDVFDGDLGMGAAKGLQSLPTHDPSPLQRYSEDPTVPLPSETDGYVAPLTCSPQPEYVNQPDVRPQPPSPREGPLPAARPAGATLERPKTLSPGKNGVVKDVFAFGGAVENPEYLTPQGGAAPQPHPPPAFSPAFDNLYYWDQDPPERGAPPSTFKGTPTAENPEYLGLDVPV

Compound | viability [1] | Her2 level [2] | viability [3] | viability [4] | viability [5] | differential viability (reversal) ([6]; H69AR cells + 2 uM doxorubicin) | viability [6, 9] | viability [6, 10] | inhibition [7] | inhibition [8]
CC1=CC=CC2=NC(=O)CC(C)(C(=O)N(CC(=O)NC(C)C)C3CCCC3)N12 (stereo not given) | 101% | 100% (inactive) | 101% (inactive) | 96.5% (inactive) | 94% (inactive) | -6.48% (inactive) | 100% | 94% | -4% (inactive) | 0.16% (inactive)
O=C(Nc1cccnc1N1CCOCC1)c1ccco1 | 110% | 86% (inactive) | 110% (inactive) | 115% (inactive) | 92% (inactive) | 7.89% (inactive) | 84.2% | 92% | -7.3% (inactive) | -4.67% (inactive)
CCn1cc(C(=O)N2CCCC2)c(=O)c2cc(S(=O)(=O)N3CCOCC3)ccc21 | 116% | 99% (inactive) | 116% (inactive) | 92.2% (inactive) | 99.5% (inactive) | 1.21% (inactive) | 98.3% | 99.5% | -5.92% (inactive) | -6.51% (inactive)
Cc1ccc(NC(=O)C2CCCN2S(=O)(=O)c2cccc3cccnc23)cc1F (stereo not given) | 98% | 97.5% (inactive) | 98% (inactive) | 102% (inactive) | 93.7% (inactive) | -6.31% (inactive) | 100% | 93.7% | -4% (inactive) | 3.93% (inactive)
c1ccc(Cc2ccc(OCCn3cncn3)cc2)cc1 | 84% | 108% (inactive) | 84% (inactive) | 98.6% (inactive) | 95% (inactive) | 14.6% (inactive) | 80.4% | 95% | -3.92% (inactive) | -7.38% (inactive)
CS(=O)(=O)N1CCN(CC2CC3C=CC2C3)CC1 (stereo not given) | 110% | 98% (inactive) | 110% (inactive) | 111% (inactive) | 101% (inactive) | 9.65% (inactive) | 91.1% | 101% | -6.35% (inactive) | 3.17% (inactive)
Cc1cc(-c2ccccc2)c(C#N)c(N)n1 | 114% | 91% (inactive) | 114% (inactive) | 81.9% (inactive) | 99.3% (inactive) | 6.5% (inactive) | 92.8% | 99.3% | -2.3% (inactive) | -0.98% (inactive)
CCOc1ccc(-n2cc(C(=O)Nc3cccc(C)n3)c3cc(OC)c(OC)cc3c2=O)cc1 | 110% | 91% (inactive) | 110% (inactive) | 71.8% (inactive) | 64.4% (inactive) | -11.8% (inactive) | 76.2% | 64.4% | -5.47% (inactive) | 4.43% (inactive)
Nc1nc(-c2ccccc2Br)cs1 | 91.5% | 96.5% (inactive) | 91.5% (inactive) | 86.3% (inactive) | 91.5% (inactive) | 9.75% (inactive) | 81.8% | 91.5% | -0.66% (inactive) | -8.55% (inactive)
COc1ccc(OC)c(N(CC(=O)N2CCN(c3cc(Cl)ccc3C)CC2)S(C)(=O)=O)c1 | 100% | 94% (inactive) | 100% (inactive) | 78.2% (inactive) | 75.9% (inactive) | 3.83% (inactive) | 72% | 75.9% | -5.53% (inactive) | 0.48% (inactive)
NC(=O)c1cccc(S(=O)(=O)N2CCCCC2)c1 | 99% | 96% (inactive) | 99% (inactive) | 96.9% (inactive) | 106% (inactive) | 9.71% (inactive) | 96.5% | 106% | -7.84% (inactive) | 2.62% (inactive)
Cc1ccc(-c2nnc3ccc(SCC(=O)NCc4ccco4)nn23)cc1 | 100% | 87.5% (inactive) | 100% (inactive) | 89% (inactive) | 93.2% (inactive) | 9.33% (inactive) | 83.9% | 93.2% | -5.41% (inactive) | -8.33% (inactive)
CC(=O)N1CCc2cc(S(=O)(=O)NC(CC(C)C)C(=O)N3CCn4c3nc3ccccc34)ccc21 (stereo not given) | 88.5% | 87.5% (inactive) | 88.5% (inactive) | 92% (inactive) | 97.6% (inactive) | -3.44% (inactive) | 101% | 97.6% | -4.4% (inactive) | 1.8% (inactive)
CC1Cc2ccccc2N1S(=O)(=O)c1cccc(C(=O)OCC(=O)NC2CCS(=O)(=O)C2)c1 (stereo not given) | 88% | 82.5% (inactive) | 88% (inactive) | 89.1% (inactive) | 97.2% (inactive) | 12.3% (inactive) | 84.9% | 97.2% | -6.4% (inactive) | -3.61% (inactive)
CCOc1cc(C(=O)N2CCN(c3ccccc3)CC2)cc(OCC)c1OCC | 98.5% | 97% (inactive) | 98.5% (inactive) | 90.1% (inactive) | 97.2% (inactive) | 3.12% (inactive) | 94% | 97.2% | -4.93% (inactive) | -5.32% (inactive)

— PubChem BioAssay
